Source: PubChem BioAssay
A selection: hits, their analogues and other compounds. The true share with any hit is near 2.6%.
Yeast life ext – yeast lifespan extension | S. cerevisiae growth with nicotinamide, OD615; deaD strain in restrictive glucose medium | inhibition of the nicotinamide effect, % at 10 µM | actives 0.68% (n = 130,000);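 active = inhibition above a set limit, placed 3 SD over the median of all compounds, cut at about 26% in these data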;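 note: 0% = nicotinamide-treated wells and 100% = cells grown without nicotinamide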
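Measured by: optical density (absorbance) at 615 nm; System: modified budding yeast, DeaD strain; Medium: restrictive CSMM-D dextrose medium; Timing: 4 h preincubation then 48 h treatment at 30 °C.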
BB579 growth dn – chemicals that inhibit yeast BB579 growth in restrictive medium (lifespan-shortening candidates); actives 0.51% (n = 140,000); inhibition, % at 10 µM; AID 804; S. cerevisiae BB579 growth, OD615, 48 h;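 active = inhibition above a set limit, 3 SD over the mean compound inhibition, cut at about 44% in these data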
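Assay system: S. cerevisiae DeaD strain BB579 yeast. Medium: CSMM-D restrictive synthetic medium containing dextrose (glucose). Times: 4 h cell preincubation, 48 h compound exposure, 30 °C humidified. Signal: OD615 turbidity measurement. Benchmarks: positive control amphotericin B 10 µg/mL.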
RAM network inh – inhibitors of the yeast RAM network. S. cerevisiae dse1pr::URA3 reporter, 5-FOA growth OD615, 2 d; analog-sensitive cbk1-as2 kinase mutant strain. actives 1.8% (n = 190,000). inhibition, % at 50 µM;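 active = inhibition above a set limit, 3 SD over mean compound inhibition, cut at about 8.4% in these data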;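 note: 0% = DMSO-only wells with no growth and 100% = 10 µM 1-NA-PP1 full growth; inhibition rescues growth on 5-FOA so higher OD means more RAM inhibition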
Numbers without * were called inactive; · = no result shown.

SMILES	Yeast life ext	BB579 growth dn	RAM network inh
Cc1ccc(-c2nn(-c3ccccc3)cc2/C=C(\C#N)C(=O)NCc2ccccc2)cc1	1.9	-24.1	5.5
CCOC(=O)C1(CCOc2ccccc2)CCN(Cc2cccc(-n3cccn3)c2)CC1	·	·	2.1
CC(NC(=O)CCCCCN1C(=O)c2ccccc2C1=O)c1ccc2c(c1)CCCC2 (stereo unspecified)	-6.6	-103.4	9.1*
CCN(CC)c1ccc(/C=C2/C(=O)c3ccc(C(=O)O)cc3C2=O)cc1	9.3	-42.9	9.9*
Cc1ccc(NC(=O)Nc2nc(-c3ccc(C)s3)cs2)cc1	87.5*	-17.0	2.1
CN1CCN(/N=C/c2cccc(Cl)c2Cl)CC1	30.5*	-39.7	1.4
CC1CCCC(C)N1C(=O)CSc1nnc(COc2ccccc2)n1-c1ccccc1 (stereo unspecified)	-2.9	-18.9	3.0
CCCC(=O)NC(=S)Nc1nc(-c2ccc(OC)cc2)cs1	3.1	-24.0	10.1*
COc1ccccc1NC(=O)c1cc(Br)ccc1Cl	·	·	0.0
Cc1ccn2c(C(=O)N/N=C/c3ccc(CNC(=O)C(=O)Nc4ccc(C)c(C)c4)o3)c(C)nc2c1	-3.5	-4.3	2.4
CCCCOC(=O)Nc1ccc(C(=O)OCCC)cc1	-6.2	-18.3	3.8
CC(=O)c1cccc(NC(=O)c2ccc(C)o2)c1	·	·	0.4
Cc1ccccc1OC1C(=O)N(Cc2ccc3c(c2)OCO3)C1c1sccc1C (stereo unspecified)	-8.4	-24.0	10.3*
CCN(CC)c1ccc(C(=O)OCc2c(C)noc2C)cc1	·	·	0.7
Cc1cccc(-n2c(C)cc(/C=N\NC(=O)c3ccco3)c2C)c1	·	·	1.0
NC(=O)C1CCCN(C(=S)Nc2cccc3ccccc23)C1 (stereo unspecified)	0.5	-17.7	2.0
O=C(NNC(=O)C(c1ccccc1)c1ccccc1)c1ccccn1	28.6*	-29.0	-0.4
COc1ccc(/C=C(\NC(=O)c2ccccc2)C(=O)OCC2CCCN3CCCCC23)cc1OC (stereo unspecified)	·	·	1.2
CC1(C)CC(=O)/C(=C\c2cccc([N+](=O)[O-])c2)C(C)(C)N1	10.6	5.4	3.1
COC(=O)c1c(F)c(F)c(N2CCOCC2)c(F)c1F	-9.1	-29.0	1.4
COc1ccc(OCc2nnc(SCC(=O)c3c(N)n(C)c(=O)n(C)c3=O)n2-c2ccccc2F)cc1	·	·	10.8*
Cc1[nH]nc2c1C(c1ccsc1C)C(C#N)=C(N)O2 (stereo unspecified)	-16.5	-36.4	1.6
COc1ccc(CC(=O)Nc2c3c(nn2-c2cccc(Cl)c2)CS(=O)(=O)C3)cc1	-0.1	-36.7	9.2*
CC/C=C\[C@H](O)[C@H](O)C1=C(C)C(=O)[C@]2(O1)C(=O)N[C@@](OC)(C(=O)c1ccccc1)C2O (stereo partly specified)	·	·	0.5
Cc1cc([N+](=O)[O-])nn1CCCC(=O)Nc1ccc(Cl)cc1Cl	·	·	2.7
SMILES	Yeast life ext	BB579 growth dn	RAM network inh
CC(C)(C)C1CCc2sc(C(=O)NNC(=O)CCl)cc2C1 (stereo unspecified)	·	·	3.9
O=c1c2sccc2n(Cc2ccc(F)cc2)c(=O)n1-c1ccc(F)cc1	-1.4	-12.8	10.3*
C=CCSC1=N/C(=C\c2cc(OCC)c(OC(C)=O)c([N+](=O)[O-])c2)C(=O)S1	-0.1	-25.6	2.8
CSc1ncc(Cl)c(C(=O)Nc2nnc(SC/C=C/c3ccccc3)s2)n1	-6.6	11.2	4.8
CC1(C(=O)Nc2nnc(C(C)(C)C)s2)Cc2ccccc2C(=O)O1 (stereo unspecified)	2.8	-6.3	2.1
C/C(CC(=O)Nc1ccc(OCc2ccccc2)cc1)=N\NC(=O)C(=O)Nc1ccc(C)c(Cl)c1	-16.4	-50.9	2.4
CC(C)(C)c1cc(CN2CCN(CCO)CC2)cc(C(C)(C)C)c1O	31.9*	-14.6	0.9
O=C(CCl)c1ccc(Cc2ncc(C(F)(F)F)cc2Cl)s1	68.2*	-13.4	0.7
CCc1ccc(C(=O)Cn2ncc(Cl)c(Cl)c2=O)cc1	-1.8	-19.7	3.5
Cc1ccccc1Cn1cc(S(=O)(=O)CC(=O)Nc2nccs2)c2ccccc21	-2.5	-36.4	8.4*
N#Cc1cnn(-c2nc(SCc3ccccc3)nc3sc4c(c23)CCCC4)c1N	-3.7	-73.0	3.2
Cc1c(Cl)sn(-c2ccc(Cl)cc2)c1=O	·	·	-1.9
C/C(=N/NC(=O)c1ccco1)c1cccnc1	·	·	3.5
COc1ccc(-c2cc(C(F)(F)F)nc(SCCC(=O)NCc3ccccc3)n2)cc1	1.0	-28.3	9.6*
CCCNC(=O)c1nnsc1Sc1ccc(Cl)cc1	·	·	1.1
CCn1c(CNC(=O)COc2ccc(C(C)C)cc2)nnc1SCC(=O)Nc1cc(F)ccc1C	-15.0	-5.4	2.9
COCCNC(=O)C(c1cccc(OC)c1)N(Cc1cccs1)C(=O)Cn1nnc2ccccc21 (stereo unspecified)	-2.7	-15.2	8.6*
Cc1ccc(C)c(Nc2nc3c(S(=O)(=O)c4ccccc4)nnn3c3ccccc23)c1	1.8	-37.8	8.4*
CC(C)CNC(=S)NC(=O)c1ccc(Cl)cc1Cl	4.7	-14.8	0.8
CCOC(=O)c1[nH]ncc1CN1CCN(Cc2ccccc2)C(CCO)C1 (stereo unspecified)	·	·	2.7
